Laboratory results published in ChEMBL document CHEMBL4842356, “Discovery, optimization, and target identification of novel coumarin derivatives as HIV-1 reverse transcriptase-associated ribonuclease H inhibitors” (Eur J Med Chem, 2021).

Assays:
[1] = tested on: Human immunodeficiency virus 1; experiment: Antiviral activity against wild type HIV1 3B infected in human MT4 cells assessed as protection against virus-induced cytopathic effect incubated for 5 days by MTT assay; type: functional, organism-based; conditions: Human immunodeficiency virus 1, 3B, MT4, 120 h
Summary of the method: (§1)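 MT-4 cells (exponentially growing, resuspended at 6 × 10⁵ cells/mL) were seeded onto serial five-fold compound dilutions and infected with 100–300 CCID₅₀ virus stock, or given medium only (mock). Viability was read by MTT at 540 and 690 nm five days after infection, using the median OD of three wells. EC₅₀ is 50% protection from viral cytopathicity. CC₅₀ is 50% loss of viability in mock-infected cells.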

MT4 = experiment: Cytotoxicity against mock-infected human MT4 cells assessed as reduction in cell viability measured after 5 days by MTT assay; type: functional; conditions: MT4, 120 h, time 5 day; summary of the method: as §1
[2] = tested on: Human immunodeficiency virus 2; experiment: Antiviral activity against HIV2 ROD infected in human MT4 cells assessed as protection against virus-induced cytopathic effect incubated for 5 days by MTT assay; conditions: Human immunodeficiency virus 2, ISOLATE ROD, MT4, 120 h
[3] = molecular target: Human immunodeficiency virus type 1 reverse transcriptase (Human immunodeficiency virus 1, UniProt Q72547); experiment: Inhibition of wild type HIV1 Reverse transcriptase RNase H expressed in Escherichia coli using 5'-UUUUUUUUUAGGAUACAUAUGGUUAAAGU-3' oligonucleotide as substrate and DNA21P as primer in presence of [gamma32P]-ATP by PAGE analysis
Summary of the method: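 Wild-type HIV-1 BH10 RT was expressed in E. coli and purified. RNase H activity was measured on a 31-nt RNA, 5′-³²P-labelled, annealed to a 21-nt DNA (31T/21P). Cleaved substrate was quantified without inhibitor (5% DMSO) and with compound over 0.2–100 µM. IC₅₀ values were taken from dose-response curves.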

[4] = molecular target: Human immunodeficiency virus type 1 reverse transcriptase (Human immunodeficiency virus 1) (UniProt Q72547); experiment: Inhibition of wild type HIV1 Reverse transcriptase RNase H expressed in Escherichia coli at 100 uM using 5'-UUUUUUUUUAGGAUACAUAUGGUUAAAGU-3' oligonucleotide as substrate and DNA21P as primer in presence of [gamma32P]-ATP by PAGE analysis relative to control
[5] = molecular target: Human immunodeficiency virus type 1 reverse transcriptase (Human immunodeficiency virus 1) (UniProt Q72547); experiment: Inhibition of wild type HIV1 Reverse transcriptase RNase H expressed in Escherichia coli at 50 uM using 5'-UUUUUUUUUAGGAUACAUAUGGUUAAAGU-3' oligonucleotide as substrate and DNA21P as primer in presence of [gamma32P]-ATP by PAGE analysis relative to control

Row | Compound | EC50 [1] [µM] | CC50 (MT4) [µM] | EC50 [2] [µM] | IC50 [3] [µM] | inhibition [4] [%] | inhibition [5] [%]
1 | Cc1c(O)c([N+](=O)[O-])cc2cc(C(=O)NC3CCN(Cc4ccc(Br)cc4)CC3)c(=O)oc12 | > 72.3 | 72.3 | > 72.3 |  |  | 
2 | Cc1c(O)c([N+](=O)[O-])cc2cc(C(=O)NCc3ccccc3F)c(=O)oc12 | > 45 | 45 | > 45 | > 100 | 38.7 | 
3 | O=C(NCc1ccc(F)cc1Cl)c1cc2cc([N+](=O)[O-])c(O)c(O)c2oc1=O | 46.1 | 266 | > 266 | > 50 | 68.6 | < 10
4 | Cc1c(O)c([N+](=O)[O-])cc2cc(C(=O)NC3CCN(S(=O)(=O)N(C)C)CC3)c(=O)oc12 | > 50.8 | 50.8 | > 50.8 |  |  | 
5 | Cc1c(O)c([N+](=O)[O-])cc2cc(C(=O)Nc3ccccc3F)c(=O)oc12 | > 10.7 | 10.7 | > 10.7 |  |  | 
6 | O=C(NC1CCN(Cc2ccc(Br)cc2)CC1)c1cc2cc([N+](=O)[O-])c(O)c(O)c2oc1=O | > 112 | 112 | > 112 | > 100 | 47.4 | 
7 | Cc1c(O)c([N+](=O)[O-])cc2cc(C(=O)NC3CCN(Cc4ccc([N+](=O)[O-])cc4)CC3)c(=O)oc12 | 234 | > 264 | > 259 |  |  | 
8 | Cc1c(O)c([N+](=O)[O-])cc2cc(C(=O)NC3CCN(Cc4ccc(Cl)cc4)CC3)c(=O)oc12 | 167 | > 264 | 148 | > 100 | 23.8 | 
9 | Cc1c(O)c([N+](=O)[O-])cc2cc(C(=O)NC3CCN(Cc4cccc(Br)c4)CC3)c(=O)oc12 | > 14.7 | 14.7 | > 14.7 | > 50 | 62.9 | < 10
10 | Cc1c(O)c([N+](=O)[O-])cc2cc(C(=O)NC3CCN(Cc4ccc(C(N)=O)cc4)CC3)c(=O)oc12 | 138 | > 260 | > 260 | > 50 | 87.2 | 37.1
11 | O=C(NC1CCN(Cc2ccc([N+](=O)[O-])cc2)CC1)c1cc2cc([N+](=O)[O-])c(O)c(O)c2oc1=O | > 101 | > 217 | > 101 |  |  | 
12 | Cc1c(O)c([N+](=O)[O-])cc2cc(C(=O)NCc3ccc(F)cc3)c(=O)oc12 | > 44 | 44 | > 44 |  |  | 
13 | O=C(NC1CCN(Cc2cccc(F)c2)CC1)c1cc2cc([N+](=O)[O-])c(O)c(O)c2oc1=O | 210 | > 220 | > 220 | > 50 | 57.7 | 
14 | O=C(NCc1ccc(F)cc1)c1cc2cc([N+](=O)[O-])c(O)c(O)c2oc1=O | > 272 | 272 | > 272 | > 100 | 48 | 
15 | Cc1c(O)c([N+](=O)[O-])cc2cc(C(=O)NC3CCN(Cc4cccc(Cl)c4)CC3)c(=O)oc12 | > 9.38 | 9.37 |  |  |  | 
16 | Cc1c(O)c([N+](=O)[O-])cc2cc(C(=O)NC3CCN(Cc4ccc(F)cc4)CC3)c(=O)oc12 | > 42.6 | 42.6 | > 42.6 |  |  | 
17 | COC(=O)c1cc(NC(=O)c2cc3cc([N+](=O)[O-])c(O)c(C)c3oc2=O)ccc1O | > 182 | 182 | > 182 |  |  | 

Row | Compound | EC50 [1] [µM] | CC50 (MT4) [µM] | EC50 [2] [µM] | IC50 [3] [µM] | inhibition [4] [%] | inhibition [5] [%]
18 | Cc1c(O)c([N+](=O)[O-])cc2cc(C(=O)Nc3ccc(F)cc3)c(=O)oc12 | > 6.5 | 6.5 | > 6.5 |  |  | 
19 | Cc1ccc(CN2CCC(NC(=O)c3cc4cc([N+](=O)[O-])c(O)c(C)c4oc3=O)CC2)cc1 | > 276 | > 276 | > 276 |  |  | 
20 | Cc1c(O)c([N+](=O)[O-])cc2cc(C(=O)NC3CCN(Cc4cccc(F)c4)CC3)c(=O)oc12 | > 50.5 | 50.5 | > 50.5 | 45.2 |  | 
21 | O=C(Nc1ccc(F)cc1F)c1cc2cc([N+](=O)[O-])c(O)c(O)c2oc1=O | 237 | > 330 | > 330 | > 50 | 78 | 12
22 | Cc1c(O)c([N+](=O)[O-])cc2cc(C(=O)Nc3cccc(F)c3)c(=O)oc12 | > 12.5 | 12.5 | > 12.5 | > 100 | 28.6 | 
23 | O=C(NCc1cccc(F)c1)c1cc2cc([N+](=O)[O-])c(O)c(O)c2oc1=O | > 228 | 228 | > 228 |  |  | 
24 | Cc1c(O)c([N+](=O)[O-])cc2cc(C(=O)NC3CCN(Cc4ccccc4)CC3)c(=O)oc12 | > 7.8 | 7.8 | > 7.8 |  |  | 
25 | O=C(NC1CCN(Cc2cccc(Br)c2)CC1)c1cc2cc([N+](=O)[O-])c(O)c(O)c2oc1=O | > 153 | 153 | > 153 | > 50 | 57.4 | 32.4
26 | Cc1c(O)c([N+](=O)[O-])cc2cc(C(=O)NC3CCN(C(=O)N(C)C)CC3)c(=O)oc12 | > 19.9 | 19.9 | > 19.9 |  |  | 
27 | Cc1c(O)c([N+](=O)[O-])cc2cc(C(=O)NC3CCN(C(=O)c4ccc([N+](=O)[O-])cc4)CC3)c(=O)oc12 | > 251 | > 251 | > 251 |  |  | 
28 | O=C(Nc1ccc(F)cc1)c1cc2cc([N+](=O)[O-])c(O)c(O)c2oc1=O | > 200 | 200 | > 200 | > 50 | 72.5 | < 10
29 | Cc1c(O)c([N+](=O)[O-])cc2cc(C(=O)NCc3ccc(F)cc3Cl)c(=O)oc12 | > 32.5 | 32.5 | > 32.5 |  |  | 
30 | Cc1cccc(CN2CCC(NC(=O)c3cc4cc([N+](=O)[O-])c(O)c(C)c4oc3=O)CC2)c1 | > 3.88 | 3.88 | > 3.88 | > 50 | 72.1 | < 10
31 | O=C(NCc1ccccc1F)c1cc2cc([N+](=O)[O-])c(O)c(O)c2oc1=O | > 259 | 259 | > 259 |  |  | 
32 | N#Cc1ccc(CN2CCC(NC(=O)c3cc4cc([N+](=O)[O-])c(O)c(O)c4oc3=O)CC2)cc1 | 160 | > 269 | > 269 |  |  | 
33 | O=C(NC1CCN(Cc2ccc(Cl)cc2)CC1)c1cc2cc([N+](=O)[O-])c(O)c(O)c2oc1=O | > 21.7 | 21.7 | > 21.7 | 8.4 |  | 31.8
34 | Cc1c(O)c([N+](=O)[O-])cc2cc(C(=O)NCc3cccc(F)c3)c(=O)oc12 | > 47.5 | 47.5 | > 47.5 |  |  | 
